From ChEMBL document CHEMBL3352407, “Griseorhodins D-F, neuroactive intermediates and end products of post-PKS tailoring modification in Griseorhodin biosynthesis” (J Nat Prod, 2014) come the findings set out here.

Calls of active or inactive are those of the source. The calls are words filed in the database; no cut-off is given here.

Test [1] concerns DRG neuron. The test is described as follows: Increase in Ca2+ uptake in mouse DRG neurons at 10 ug/ml by Fura-2 dye-based fluorescence microscopy in presence of KCl relative to control. Format: functional. The method, boiled down: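 Mouse DRG cells plated in medium with additives and loaded with the Ca2+ dye Fura-2 AM. Compound applied at 10 μg/mL, then 25 mM KCl added. Ca2+ influx compared with control cells in the same well.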

Test [2] relates to DRG neuron. Kind of test: Induction of depolarization of mouse DRG neurons at 10 ug/ml by Fura-2 dye-based fluorescence microscopy. Format: functional. The method, boiled down:
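Dorsal root ganglion cells were taken from mice, plated in medium with additives and loaded with Fura-2 AM. Intracellular Ca2+ was followed as the read-out while compound was applied at 10 μg/mL. This was followed by 25 mM KCl, with responses compared against control cells in the same well.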

Regarding `CC(=O)Cc1cc2c(c(O)c1C(=O)O)-c1cc3c(c(O)c1CC2)C(=O)c1c(O)cc(O)cc1[C@H]3[C@H]1c2cc(O)cc(O)c2C(=O)c2c1cc1c(c2O)CCc2cc(CC(C)=O)c(C(=O)O)c(O)c2-1` (stereo in doubt; 1a), in the test on DRG neuron [1], the result was Active. Besides, the result with DRG neuron [2] was inactive.
